Compound activity deposited in PubChem by The Scripps Research Institute Molecular Screening Center.
Rows were chosen to be rich in hits. Some 3.4% of all compounds tested hit in one or more screens of this group.
CHRM1 antagonist: blocks human M1 muscarinic receptor; P11229; CHO-K1 hM1, Fluo-8 calcium fluorescence, ACh EC80 antagonist; inhibition, % at 3 µM; 1.3% of 360,000 active;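 active = percent inhibition above its own plate's cutoff, namely the mean of that plate's compound wells plus 3 SD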;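 also: peak over basal fluorescence ratio during 140 s after agonist addition; 0% = ACh EC80 plus DMSO and 100% = DMSO alone without agonist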
Target sequence (P11229 whole entry, looked up): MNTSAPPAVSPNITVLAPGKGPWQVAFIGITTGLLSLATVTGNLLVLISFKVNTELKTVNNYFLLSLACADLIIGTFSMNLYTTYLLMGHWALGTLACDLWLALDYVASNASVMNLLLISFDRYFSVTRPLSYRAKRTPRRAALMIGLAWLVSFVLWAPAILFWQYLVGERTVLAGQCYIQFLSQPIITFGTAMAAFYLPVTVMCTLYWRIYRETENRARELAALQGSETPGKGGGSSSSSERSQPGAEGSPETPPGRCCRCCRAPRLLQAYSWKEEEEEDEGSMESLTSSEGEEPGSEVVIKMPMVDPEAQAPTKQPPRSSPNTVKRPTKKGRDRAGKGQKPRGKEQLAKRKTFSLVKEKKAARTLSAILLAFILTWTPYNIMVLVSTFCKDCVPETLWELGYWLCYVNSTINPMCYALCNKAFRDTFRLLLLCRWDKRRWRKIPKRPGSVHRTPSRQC
TAAR1 agonist: human TAAR1 agonism. Q96RJ0. activation, % at 3 µM. 0.99% of 360,000 active. CHO RD-HGA16 TAAR1, Fluo-8 calcium fluorescence; vehicle wells 0%, saturating PEA agonist 100%;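 active = activation above the mean activation of all test compounds in the run plus 3 SD, cut at about 38% in these data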
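Test system: RD-HGA16 (CHO) cells co-expressing Gα16 and hTAAR1 | Doses: Single dose, 3 µM | Schedule: 17-24 h seeding, 75 min 37 °C dye, 30 min RT | Evaluation: % activation from peak over basal fluorescence ratio, DMSO-to-PEA scaled | Technique: Kinetic Fluo-8 calcium fluorescence | Benchmarks: Low control DMSO, high control PEA (EC100)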
CHRM1 agonist: activates human CHRM1 receptor | P11229 | CHO-K1 hM1, Fluo-8 calcium fluorescence, agonist mode; 0% DMSO, 100% acetylcholine EC100 | activation, % at 3 µM | 0.33% of 360,000 active | AID 588814;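 active = activation above the run's mean compound activation plus 3 SD, cut at about 16% in these data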;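 also: peak over basal fluorescence ratio within a 140 s kinetic read after compound addition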
TAAR1 antag: antagonists of human TAAR1. Q96RJ0. CHO RD-HGA16 TAAR1, Fluo-8 calcium fluorescence, antagonist. inhibition, % at 3 µM. 1.5% of 360,000 active. AID 624466;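 active = inhibition above a per-plate cutoff, the mean inhibition of test compounds on that plate plus 3 SD, cut at about 49% in these data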;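 also: 0% = DMSO plus EC80 beta-PEA response and 100% = DMSO alone without agonist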
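Material: CHO RD-HGA16 cells bearing hTAAR1; compound dosing: one-point dosing, 3 µM nominal final; schedule: dye loading 75 min at 37 °C, then 30 min room temperature; measured by: calcium fluorescence with Fluo-8; control set: vehicle and agonist controls; replication: n of 1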
M1 PAM: human CHRM1 positive allosteric modulation; P11229; CHO-K1 hM1, Fluo-8 calcium fluorescence, ACh EC20; 0% = ACh EC20, 100% = maximal ACh; activation, % at 3 µM; 0.088% of 360,000 active; in the data active = activation above about 19%, passing the limit was not always enough
Active calls of the source: *.

COc1ccc(Cn2nnnc2C(c2ccccc2)N2CCN(C3CCCC3)CC2)cc1 (stereo unspecified) was read as CHRM1 antagonist -23, TAAR1 agonist 2, CHRM1 agonist -5, TAAR1 antag -4 and M1 PAM 4.
For COC(=O)[C@]12CCCCC=C1N(Cc1ccco1)C(=O)[C@H](CC(=O)N1CCOCC1)C2 the results were TAAR1 agonist 2 and TAAR1 antag 2.
Screening C[C@]12C(=O)N(c3ccc(Cl)cc3)C(=O)N1[C@H]1c3ccccc3OC[C@@H]1[C@H]2c1ccccc1 returned CHRM1 antagonist -3, CHRM1 agonist -6 and M1 PAM 2.
`Cc1nn(-c2ccccc2)nc1C(=O)Nc1ccccc1C(=O)NCC1CC1` gave TAAR1 agonist 3 and TAAR1 antag -7.
`CC(C)(C)OC(=O)N1CCCC(C(=O)Nc2cccc(C(=O)NC3CC3)c2)C1` (stereo unspecified) gave CHRM1 antagonist -17, TAAR1 agonist 3, CHRM1 agonist -2, TAAR1 antag -5 and M1 PAM 10.
Screening Cc1ccc(C)c(C(O)c2ncc(-c3cccc(F)c3)[nH]2)c1 (stereo unspecified) returned CHRM1 antagonist -13, TAAR1 agonist 6, CHRM1 agonist 3, TAAR1 antag 17 and M1 PAM 0.
`Cc1sc2ncnc(N3CCN(S(=O)(=O)c4ccc(F)cc4)CC3)c2c1C` gave CHRM1 antagonist 29*, TAAR1 agonist 3, CHRM1 agonist -6, TAAR1 antag 19 and M1 PAM -17.
`CC(=O)c1ccc2c(c1)N(C)c1ccccc1S2` gave CHRM1 antagonist -14, TAAR1 agonist -3, CHRM1 agonist -2, TAAR1 antag -11 and M1 PAM 10.
For COc1ccc(-c2ccc(CN3C(C(C)C)C(=O)N(Cc4cn(CCC5OCCCO5)nn4)CCS3(=O)=O)cc2)cc1OC (stereo unspecified) the results were CHRM1 antagonist -18, TAAR1 agonist 7, CHRM1 agonist 0, TAAR1 antag -17 and M1 PAM 14.
For O=C(NCC(c1ccco1)N1CCN(c2ccccc2)CC1)C1CCCCC1 (stereo unspecified) the results were CHRM1 antagonist -1, TAAR1 agonist -1, CHRM1 agonist -8, TAAR1 antag -18 and M1 PAM -1.
For COc1ccc(CN2CCC(Cc3ccccc3)CC2)c(C)c1C the results were CHRM1 antagonist 33*, TAAR1 agonist 4, CHRM1 agonist -8, TAAR1 antag -3 and M1 PAM -25.
Screening O=C1C(=O)N(CCN2CCOCC2)C(c2ccc(F)cc2)/C1=C(/O)c1ccc(S(=O)(=O)N2CCOCC2)cc1 (stereo unspecified) returned CHRM1 antagonist 31*, TAAR1 agonist 4, CHRM1 agonist -7, TAAR1 antag -9 and M1 PAM -10.
CN(Cc1ccc(OC(F)F)cc1)C(=O)c1cccc(S(=O)(=O)N2CCN(c3ccccc3)CC2)c1 was read as CHRM1 antagonist 46*, TAAR1 agonist 9, CHRM1 agonist 0, TAAR1 antag 75* and M1 PAM -20.
For COCC(=O)N[C@H]1CC[C@@H](CC(=O)OC)O[C@@H]1CO the results were TAAR1 agonist 1 and TAAR1 antag 1.
`CC1(C)C(=O)Nc2ccccc2N1C(=O)COC(=O)Cc1ccc(Cl)c(Cl)c1` gave CHRM1 antagonist -7, TAAR1 agonist 2, CHRM1 agonist -5, TAAR1 antag 33 and M1 PAM 7.
`CC(Oc1ccccc1Cl)C(=O)Nc1ccc(S(=O)(=O)N2CCCC2)cc1` (stereo unspecified) gave CHRM1 antagonist 91*, TAAR1 agonist 6, CHRM1 agonist -3, TAAR1 antag 26 and M1 PAM -27.
For CC1(C)CC(=O)C2=C(C1)N=C1SCCC(=O)N1C2c1ccccc1 (stereo unspecified) the results were CHRM1 antagonist 36*, TAAR1 agonist 6, CHRM1 agonist -8, TAAR1 antag -27 and M1 PAM -15.
COc1ccc(-c2cc(C(=O)N3CCN(c4ccccc4)CC3)c3ccccc3n2)cc1 was read as CHRM1 antagonist 16, TAAR1 agonist 12, CHRM1 agonist -4, TAAR1 antag 48 and M1 PAM -12.
NS(=O)(=O)c1ccc(Nc2nc(-c3cccc([N+](=O)[O-])c3)cs2)cc1 was read as CHRM1 antagonist 5, TAAR1 agonist 7, CHRM1 agonist -4, TAAR1 antag 55* and M1 PAM 0.
Screening OC(CNC1Cc2ccccc2C1)c1ccccc1 (stereo unspecified) returned CHRM1 antagonist -3, CHRM1 agonist 16* and M1 PAM 3.
